Several values for one entry are separate records, joined by “and”; a condition that tells them apart may be missing. Equal entries are not always repeated.
System: Fibroblast
Assay: Multiplex assay against human fibroblast
Assay type: toxicity, cell-based
Procedure, shortened: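 Compound was added to live cells that had been stained at seeding with Hoechst33342, BioTracker Green Microtubule Cytoskeleton Dye, MitoTracker Red and Annexin V Alexa Fluor 680, and imaging followed on a CQ1 microscope at 37°C and 5% CO2. CellPathfinder machine-learning gating divided cells into Hoechst high-intensity objects or normal cells, normal cells into healthy, pyknosed or fragmented nuclei, and pyknosed cells into mitotic or apoptotic. Tubulin, mitochondrial-mass and membrane-permeability phenotypes are per cents of healthy-nucleus cells.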

[1] = 12 h, 1 µM, compound concentration 1 uM
[2] = 12 h, 10 µM, compound concentration 10 uM
[3] = 24 h, 1 µM, compound concentration 1 uM
[4] = 24 h, 10 µM, compound concentration 10 uM
[5] = 48 h, 1 µM, compound concentration 1 uM
[6] = 48 h, 10 µM, compound concentration 10 uM

Cc1c(Cc2ccc3ccccc3n2)c2cc(F)ccc2n1CC(=O)O [TIMAPIPRANT]
Population Apoptotic (%) [1]: 41% and 33% | Population Fragmented Nuclei (%) [1]: 12% and 28% | Population Healthy Nuclei (%) [1]: 67% and 49% | Population Hoechst High Intensity Objects (%) [1]: 5% | Population Membrane Permeable-Phenotype (%) [1]: 1% and 9% | Population Mitochondria Different-Phenotype (%) [1]: 7% and 4% | Population Mitotic Cells (%) [1]: 58% and 66% | Population Normal (%) [1]: 94% | Population Pyknosed Nuclei (%) [1]: 19% and 22% | Population Tubulin-Different-Phenotype (%) [1]: 26% and 43% | Total Cell Count [1]: 171 and 142 | Population Apoptotic (%) [2]: 66% and 53% | Population Fragmented Nuclei (%) [2]: 13% and 26% | Population Healthy Nuclei (%) [2]: 77% and 53% | Population Hoechst High Intensity Objects (%) [2]: 2% and 5% | Population Membrane Permeable-Phenotype (%) [2]: 0% and 1% | Population Mitochondria Different-Phenotype (%) [2]: 7% | Population Mitotic Cells (%) [2]: 33% and 46% | Population Normal (%) [2]: 97% and 95% | Population Pyknosed Nuclei (%) [2]: 8% and 19% | Population Tubulin-Different-Phenotype (%) [2]: 35% and 43% | Total Cell Count [2]: 147 and 160 | Population Apoptotic (%) [3]: 33% and 47% | Population Healthy Nuclei (%) [3]: 73% and 52% | Population Hoechst High Intensity Objects (%) [3]: 1% and 5% | Population Membrane Permeable-Phenotype (%) [3]: 3% and 7% | Population Mitochondria Different-Phenotype (%) [3]: 2% and 4% | Population Mitotic Cells (%) [3]: 66% and 52% | Population Normal (%) [3]: 98% and 94% | Population Pyknosed Nuclei (%) [3]: 17% | Population Tubulin-Different-Phenotype (%) [3]: 26% and 38% | Total Cell Count [3]: 158 and 142 | Population Apoptotic (%) [4]: 66% and 52% | Population Fragmented Nuclei (%) [4]: 14% and 29% | Population Healthy Nuclei (%) [4]: 77% and 58% | Population Hoechst High Intensity Objects (%) [4]: 2% and 7% | Population Membrane Permeable-Phenotype (%) [4]: 0% and 3% | Population Mitochondria Different-Phenotype (%) [4]: 6% and 10% | Population Mitotic Cells (%) [4]: 33% and 47% | Population Normal (%) [4]: 97% and 92% | Population Pyknosed Nuclei (%) [4]: 8% and 12% | Population Tubulin-Different-Phenotype (%) [4]: 30% and 52% | Total Cell Count [4]: 150 and 164 | Population Apoptotic (%) [5]: 72% and 61% | Population Fragmented Nuclei (%) [5]: 15% and 36% | Population Healthy Nuclei (%) [5]: 72% and 48% | Population Hoechst High Intensity Objects (%) [5]: 7% and 6% | Population Membrane Permeable-Phenotype (%) [5]: 0% and 2% | Population Mitochondria Different-Phenotype (%) [5]: 2% and 1% | Population Mitotic Cells (%) [5]: 27% and 38% | Population Normal (%) [5]: 92% and 94% | Population Pyknosed Nuclei (%) [5]: 12% and 14% | Population Tubulin-Different-Phenotype (%) [5]: 25% and 34% | Total Cell Count [5]: 162 and 150 | Population Apoptotic (%) [6]: 66% and 60% | Population Fragmented Nuclei (%) [6]: 18% and 30% | Population Healthy Nuclei (%) [6]: 75% and 59% | Population Hoechst High Intensity Objects (%) [6]: 5% and 2% | Population Membrane Permeable-Phenotype (%) [6]: 0% and 1% | Population Mitochondria Different-Phenotype (%) [6]: 3% and 1% | Population Mitotic Cells (%) [6]: 33% and 40% | Population Normal (%) [6]: 94% and 97% | Population Pyknosed Nuclei (%) [6]: 6% and 9% | Population Tubulin-Different-Phenotype (%) [6]: 31% and 37% | Total Cell Count [6]: 152 and 157

c1cc(OCCCN2CCCCC2)ccc1CN1CCCCC1 [JNJ-5207852]
Population Apoptotic (%) [1]: 37% and 26% | Population Fragmented Nuclei (%) [1]: 15% and 24% | Population Healthy Nuclei (%) [1]: 64% and 51% | Population Hoechst High Intensity Objects (%) [1]: 1% and 7% | Population Membrane Permeable-Phenotype (%) [1]: 0% and 8% | Population Mitochondria Different-Phenotype (%) [1]: 2% and 5% | Population Mitotic Cells (%) [1]: 62% and 73% | Population Normal (%) [1]: 98% and 92% | Population Pyknosed Nuclei (%) [1]: 20% and 23% | Population Tubulin-Different-Phenotype (%) [1]: 26% and 49% | Total Cell Count [1]: 181 and 153 | Population Apoptotic (%) [2]: 50% and 43% | Population Fragmented Nuclei (%) [2]: 22% and 36% | Population Healthy Nuclei (%) [2]: 68% and 42% | Population Hoechst High Intensity Objects (%) [2]: 1% | Population Membrane Permeable-Phenotype (%) [2]: 0% and 12% | Population Mitochondria Different-Phenotype (%) [2]: 6% and 10% | Population Mitotic Cells (%) [2]: 50% and 56% | Population Normal (%) [2]: 98% | Population Pyknosed Nuclei (%) [2]: 9% and 20% | Population Tubulin-Different-Phenotype (%) [2]: 35% and 60% | Total Cell Count [2]: 193 and 114 | Population Apoptotic (%) [3]: 38% and 33% | Population Fragmented Nuclei (%) [3]: 18% and 28% | Population Healthy Nuclei (%) [3]: 66% and 51% | Population Hoechst High Intensity Objects (%) [3]: 2% and 5% | Population Membrane Permeable-Phenotype (%) [3]: 0% and 5% | Population Mitochondria Different-Phenotype (%) [3]: 2% and 6% | Population Mitotic Cells (%) [3]: 61% and 66% | Population Normal (%) [3]: 97% and 95% | Population Pyknosed Nuclei (%) [3]: 15% and 19% | Population Tubulin-Different-Phenotype (%) [3]: 23% and 55% | Total Cell Count [3]: 176 and 160 | Population Apoptotic (%) [4]: 60% and 41% | Population Fragmented Nuclei (%) [4]: 24% and 45% | Population Healthy Nuclei (%) [4]: 65% and 38% | Population Hoechst High Intensity Objects (%) [4]: 1% and 5% | Population Membrane Permeable-Phenotype (%) [4]: 0% and 4% | Population Mitochondria Different-Phenotype (%) [4]: 6% and 13% | Population Mitotic Cells (%) [4]: 40% and 58% | Population Normal (%) [4]: 99% and 94% | Population Pyknosed Nuclei (%) [4]: 10% and 15% | Population Tubulin-Different-Phenotype (%) [4]: 34% and 67% | Total Cell Count [4]: 201 and 118 | Population Apoptotic (%) [5]: 70% and 44% | Population Fragmented Nuclei (%) [5]: 18% and 32% | Population Healthy Nuclei (%) [5]: 63% and 48% | Population Hoechst High Intensity Objects (%) [5]: 2% and 4% | Population Membrane Permeable-Phenotype (%) [5]: 0% and 5% | Population Mitochondria Different-Phenotype (%) [5]: 2% | Population Mitotic Cells (%) [5]: 29% and 55% | Population Normal (%) [5]: 97% and 95% | Population Pyknosed Nuclei (%) [5]: 17% and 18% | Population Tubulin-Different-Phenotype (%) [5]: 23% and 50% | Total Cell Count [5]: 184 and 160 | Population Apoptotic (%) [6]: 55% and 30% | Population Fragmented Nuclei (%) [6]: 19% and 48% | Population Healthy Nuclei (%) [6]: 70% and 41% | Population Hoechst High Intensity Objects (%) [6]: 2% and 3% | Population Membrane Permeable-Phenotype (%) [6]: 0% and 5% | Population Mitochondria Different-Phenotype (%) [6]: 2% and 11% | Population Mitotic Cells (%) [6]: 44% and 69% | Population Normal (%) [6]: 97% and 96% | Population Pyknosed Nuclei (%) [6]: 9% and 10% | Population Tubulin-Different-Phenotype (%) [6]: 34% and 66% | Total Cell Count [6]: 189 and 132

Cc1nn(C)c2nc(NNC(=O)Nc3cc(Cl)nc(Cl)c3)cc(C(C)C)c12
Population Apoptotic (%) [1]: 62% and 37% | Population Fragmented Nuclei (%) [1]: 15% and 31% | Population Healthy Nuclei (%) [1]: 68% and 53% | Population Hoechst High Intensity Objects (%) [1]: 3% and 2% | Population Membrane Permeable-Phenotype (%) [1]: 0% | Population Mitochondria Different-Phenotype (%) [1]: 4% and 7% | Population Mitotic Cells (%) [1]: 37% and 62% | Population Normal (%) [1]: 96% and 97% | Population Pyknosed Nuclei (%) [1]: 15% | Population Tubulin-Different-Phenotype (%) [1]: 27% and 46% | Total Cell Count [1]: 178 and 179 | Population Apoptotic (%) [2]: 53% and 21% | Population Fragmented Nuclei (%) [2]: 12% and 33% | Population Healthy Nuclei (%) [2]: 63% and 56% | Population Hoechst High Intensity Objects (%) [2]: 3% and 7% | Population Membrane Permeable-Phenotype (%) [2]: 2% and 5% | Population Mitochondria Different-Phenotype (%) [2]: 15% and 6% | Population Mitotic Cells (%) [2]: 46% and 78% | Population Normal (%) [2]: 96% and 92% | Population Pyknosed Nuclei (%) [2]: 23% and 10% | Population Tubulin-Different-Phenotype (%) [2]: 89% | Total Cell Count [2]: 139 and 140 | Population Apoptotic (%) [3]: 59% and 62% | Population Fragmented Nuclei (%) [3]: 18% and 21% | Population Healthy Nuclei (%) [3]: 68% | Population Hoechst High Intensity Objects (%) [3]: 1% and 2% | Population Membrane Permeable-Phenotype (%) [3]: 1% and 2% | Population Mitochondria Different-Phenotype (%) [3]: 3% and 6% | Population Mitotic Cells (%) [3]: 40% and 37% | Population Normal (%) [3]: 98% and 97% | Population Pyknosed Nuclei (%) [3]: 12% and 9% | Population Tubulin-Different-Phenotype (%) [3]: 29% and 50% | Total Cell Count [3]: 176 and 174 | Population Apoptotic (%) [4]: 52% and 25% | Population Fragmented Nuclei (%) [4]: 12% and 28% | Population Healthy Nuclei (%) [4]: 69% and 61% | Population Hoechst High Intensity Objects (%) [4]: 4% and 8% | Population Membrane Permeable-Phenotype (%) [4]: 1% and 0% | Population Mitotic Cells (%) [4]: 47% and 75% | Population Normal (%) [4]: 95% and 91% | Population Pyknosed Nuclei (%) [4]: 18% and 9% | Population Tubulin-Different-Phenotype (%) [4]: 95% and 89% | Total Cell Count [4]: 130 and 132 | Population Apoptotic (%) [5]: 71% and 57% | Population Fragmented Nuclei (%) [5]: 18% and 34% | Population Healthy Nuclei (%) [5]: 73% and 62% | Population Hoechst High Intensity Objects (%) [5]: 1% and 2% | Population Membrane Permeable-Phenotype (%) [5]: 1% and 2% | Population Mitochondria Different-Phenotype (%) [5]: 2% | Population Mitotic Cells (%) [5]: 28% and 42% | Population Normal (%) [5]: 98% and 97% | Population Pyknosed Nuclei (%) [5]: 7% and 3% | Population Tubulin-Different-Phenotype (%) [5]: 30% and 36% | Total Cell Count [5]: 188 and 184 | Population Apoptotic (%) [6]: 93% and 62% | Population Fragmented Nuclei (%) [6]: 16% and 38% | Population Healthy Nuclei (%) [6]: 70% and 56% | Population Hoechst High Intensity Objects (%) [6]: 8% and 3% | Population Membrane Permeable-Phenotype (%) [6]: 2% | Population Normal (%) [6]: 91% and 96% | Population Pyknosed Nuclei (%) [6]: 13% and 5% | Population Tubulin-Different-Phenotype (%) [6]: 96% and 85% | Total Cell Count [6]: 129 and 155
